# Columns and labels:
# Details in all cases: stereoisomer not certain
# OR5K1 (Homo sapiens) = biological target: T1, OR5K1 (Homo sapiens) (UniProt Q8NHB7)
# T1 sequence (whole entry): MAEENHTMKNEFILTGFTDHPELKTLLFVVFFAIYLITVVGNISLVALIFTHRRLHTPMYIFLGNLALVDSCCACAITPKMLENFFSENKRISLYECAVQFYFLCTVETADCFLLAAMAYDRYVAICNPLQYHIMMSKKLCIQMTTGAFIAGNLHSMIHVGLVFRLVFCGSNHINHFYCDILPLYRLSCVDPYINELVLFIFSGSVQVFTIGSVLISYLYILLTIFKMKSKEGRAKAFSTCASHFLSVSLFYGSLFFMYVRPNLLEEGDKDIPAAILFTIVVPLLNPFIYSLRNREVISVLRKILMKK
# Outline: (§1)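 Assay methods differ from source to source, frequently being transient luciferase assays in mammalian cell lines. For each receptor–molecule pair, the label responsive (active) applies when the original authors judged the measured signal statistically different from baseline, and non-responsive (inactive) applies otherwise.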
# OR5I1 (Homo sapiens) = OR5I1 (Homo sapiens) (UniProt Q13606)
# Outline: as §1
# OR5J2 (Homo sapiens) = OR5J2 (Homo sapiens) (UniProt Q8NH18)
# Outline: as §1
# OR5K2 (Homo sapiens) = OR5K2 (Homo sapiens) (UniProt Q8NHB8)
# Outline: as §1
# OR5K3 (Homo sapiens) = OR5K3 (Homo sapiens) (UniProt A6NET4)
# Outline: as §1
# OR5K4 (Homo sapiens) = OR5K4 (Homo sapiens) (UniProt A6NMS3)
# Outline: as §1
# OR5L1 (Homo sapiens) = OR5L1 (Homo sapiens) (UniProt Q8NGL2)
# Outline: as §1
# OR5M1 (Homo sapiens) = OR5M1 (Homo sapiens) (UniProt Q8NGP8)
# Outline: as §1
# OR5K2 L197M = test system: OR5K2 L197M
# Outline: as §1
# OR5L2 (Homo sapiens) = OR5L2 (Homo sapiens) (UniProt Q8NGL0)
# Outline: as §1
# Sequence of OR5M1 (Homo sapiens) (Q8NGP8 whole entry): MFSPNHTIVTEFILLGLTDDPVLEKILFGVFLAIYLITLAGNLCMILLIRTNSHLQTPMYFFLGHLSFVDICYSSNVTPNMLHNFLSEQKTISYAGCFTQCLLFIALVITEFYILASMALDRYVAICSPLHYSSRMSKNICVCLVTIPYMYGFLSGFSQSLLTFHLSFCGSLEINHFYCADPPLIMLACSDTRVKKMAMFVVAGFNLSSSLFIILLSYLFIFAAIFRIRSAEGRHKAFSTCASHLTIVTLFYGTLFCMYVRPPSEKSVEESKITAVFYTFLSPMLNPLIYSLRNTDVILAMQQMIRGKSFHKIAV
# Sequence of OR5I1 (Homo sapiens) (Q13606 whole entry): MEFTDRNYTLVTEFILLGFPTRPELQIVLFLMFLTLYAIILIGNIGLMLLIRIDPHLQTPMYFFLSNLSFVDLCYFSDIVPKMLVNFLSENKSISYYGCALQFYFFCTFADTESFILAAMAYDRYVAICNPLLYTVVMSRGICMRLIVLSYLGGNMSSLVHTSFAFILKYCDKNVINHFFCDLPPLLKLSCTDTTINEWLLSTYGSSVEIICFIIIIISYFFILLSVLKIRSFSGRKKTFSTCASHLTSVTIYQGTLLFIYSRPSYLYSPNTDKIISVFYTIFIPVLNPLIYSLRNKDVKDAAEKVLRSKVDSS
# Sequence of OR5K4 (Homo sapiens) (A6NMS3 whole entry): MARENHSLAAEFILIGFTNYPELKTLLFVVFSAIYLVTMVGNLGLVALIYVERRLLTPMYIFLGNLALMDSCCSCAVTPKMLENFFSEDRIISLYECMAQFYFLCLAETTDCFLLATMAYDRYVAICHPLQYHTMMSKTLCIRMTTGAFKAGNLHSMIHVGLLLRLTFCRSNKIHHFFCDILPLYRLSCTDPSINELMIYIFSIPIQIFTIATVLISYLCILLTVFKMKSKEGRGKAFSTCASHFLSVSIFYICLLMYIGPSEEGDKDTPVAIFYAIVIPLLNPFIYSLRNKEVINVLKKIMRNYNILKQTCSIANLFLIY
# Sequence of OR5K3 (Homo sapiens) (A6NET4 whole entry): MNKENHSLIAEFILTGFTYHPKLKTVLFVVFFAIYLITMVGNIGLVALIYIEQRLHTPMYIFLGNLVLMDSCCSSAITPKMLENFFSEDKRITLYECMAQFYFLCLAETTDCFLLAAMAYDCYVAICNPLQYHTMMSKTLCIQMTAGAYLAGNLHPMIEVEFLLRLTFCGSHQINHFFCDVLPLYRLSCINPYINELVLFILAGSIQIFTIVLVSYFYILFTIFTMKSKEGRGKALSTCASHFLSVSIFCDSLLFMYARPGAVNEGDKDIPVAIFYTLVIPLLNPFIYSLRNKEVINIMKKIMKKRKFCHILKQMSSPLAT
# Sequence of OR5K2 (Homo sapiens) (Q8NHB8 whole entry): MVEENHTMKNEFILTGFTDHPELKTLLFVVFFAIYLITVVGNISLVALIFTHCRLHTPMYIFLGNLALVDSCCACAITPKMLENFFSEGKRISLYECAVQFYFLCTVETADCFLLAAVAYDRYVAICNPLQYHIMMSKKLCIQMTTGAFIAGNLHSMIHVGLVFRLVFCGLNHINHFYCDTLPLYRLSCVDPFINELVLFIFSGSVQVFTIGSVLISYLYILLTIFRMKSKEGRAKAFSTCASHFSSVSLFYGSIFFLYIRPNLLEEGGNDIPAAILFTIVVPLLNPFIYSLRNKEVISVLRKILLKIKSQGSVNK
# Sequence of OR5L1 (Homo sapiens) (Q8NGL2 whole entry): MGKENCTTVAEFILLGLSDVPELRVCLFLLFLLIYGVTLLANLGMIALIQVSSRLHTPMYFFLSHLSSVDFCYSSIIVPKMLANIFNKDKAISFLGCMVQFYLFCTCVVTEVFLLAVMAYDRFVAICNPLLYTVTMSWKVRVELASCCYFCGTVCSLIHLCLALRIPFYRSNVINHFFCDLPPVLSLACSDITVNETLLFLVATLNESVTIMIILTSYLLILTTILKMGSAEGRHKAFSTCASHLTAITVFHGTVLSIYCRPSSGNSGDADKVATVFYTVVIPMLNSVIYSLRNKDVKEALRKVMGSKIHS
# Sequence of OR5J2 (Homo sapiens) (Q8NH18 whole entry): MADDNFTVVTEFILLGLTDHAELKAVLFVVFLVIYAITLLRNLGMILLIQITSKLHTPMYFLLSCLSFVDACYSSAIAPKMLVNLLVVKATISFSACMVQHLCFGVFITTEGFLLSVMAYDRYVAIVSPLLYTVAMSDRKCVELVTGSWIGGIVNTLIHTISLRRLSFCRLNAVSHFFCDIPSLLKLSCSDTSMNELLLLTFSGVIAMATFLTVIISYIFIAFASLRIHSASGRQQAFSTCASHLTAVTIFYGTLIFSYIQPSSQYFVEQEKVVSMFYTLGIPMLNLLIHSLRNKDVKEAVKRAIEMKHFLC
# Sequence of OR5L2 (Homo sapiens) (Q8NGL0 whole entry): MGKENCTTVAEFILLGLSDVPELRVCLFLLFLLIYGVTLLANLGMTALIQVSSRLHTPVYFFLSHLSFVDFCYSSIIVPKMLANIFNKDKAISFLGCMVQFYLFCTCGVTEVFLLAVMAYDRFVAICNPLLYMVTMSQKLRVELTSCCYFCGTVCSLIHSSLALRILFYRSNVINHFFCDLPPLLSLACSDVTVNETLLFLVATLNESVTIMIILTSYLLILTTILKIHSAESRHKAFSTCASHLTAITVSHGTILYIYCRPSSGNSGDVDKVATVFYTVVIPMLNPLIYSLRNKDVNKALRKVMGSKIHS
# Sequence of OR5K2 L197M (as listed by the source, stated change not applied): as the sequence (Q8NHB8 whole entry) above, with L197M counted along it
smiles,measurement,setting,value
CSSC,odorant receptor agonist call,OR5K1 (Homo sapiens),inactive
NCC(=O)c1ccccc1,odorant receptor agonist call,OR5K1 (Homo sapiens),inactive
Cc1ccc(O)c(C)c1,odorant receptor agonist call,OR5K1 (Homo sapiens),inactive
O=Cc1ccc2c(c1)OCO2,odorant receptor agonist call,OR5K1 (Homo sapiens),inactive
SCc1ccco1,odorant receptor agonist call,OR5K1 (Homo sapiens),inactive
Cc1ccccc1O,odorant receptor agonist call,OR5K1 (Homo sapiens),inactive
COc1ccc(C=O)cc1,odorant receptor agonist call,OR5K1 (Homo sapiens),inactive
Cc1c([N+](=O)[O-])c(C)c([N+](=O)[O-])c(C(C)(C)C)c1[N+](=O)[O-],odorant receptor agonist call,OR5I1 (Homo sapiens),inactive
same,odorant receptor agonist call,OR5J2 (Homo sapiens),inactive
same,odorant receptor agonist call,OR5K2 (Homo sapiens),inactive
same,odorant receptor agonist call,OR5K3 (Homo sapiens),inactive
same,odorant receptor agonist call,OR5K4 (Homo sapiens),inactive
same,odorant receptor agonist call,OR5L1 (Homo sapiens),inactive
same,odorant receptor agonist call,OR5M1 (Homo sapiens),inactive
CCOC(=O)Cc1ccccc1,odorant receptor agonist call,OR5K1 (Homo sapiens),inactive
C=CCc1ccc(OC)cc1,odorant receptor agonist call,OR5K1 (Homo sapiens),inactive
C=CCSSCC=C,odorant receptor agonist call,OR5K1 (Homo sapiens),inactive
C=CCOC(=O)Cc1ccccc1,odorant receptor agonist call,OR5I1 (Homo sapiens),inactive
same,odorant receptor agonist call,OR5J2 (Homo sapiens),inactive
same,odorant receptor agonist call,OR5K1 (Homo sapiens),inactive
same,odorant receptor agonist call,OR5K2 (Homo sapiens),inactive
same,odorant receptor agonist call,OR5K2 L197M,inactive
same,odorant receptor agonist call,OR5K3 (Homo sapiens),inactive
same,odorant receptor agonist call,OR5K4 (Homo sapiens),inactive
same,odorant receptor agonist call,OR5L1 (Homo sapiens),inactive
same,odorant receptor agonist call,OR5L2 (Homo sapiens),inactive
same,odorant receptor agonist call,OR5M1 (Homo sapiens),inactive

# Source: the M2OR odorant receptor database
